One block for each compound: values may come before it. Calls of active or inactive are those of the source. The rule behind the calls is not given here.
Columns and labels:
[1] = molecular target: T1, Histamine H4 receptor (Homo sapiens, UniProt Q9H3N8); test: Displacement of [3H]histamine from human H4R expressed in Sf9 cells co-expressing RGS19, Galphai2 and Gbeta1gamma2 after 60 mins by liquid scintillation counting
[2] = molecular target: Histamine H1 receptor (Cavia porcellus, UniProt P31389); test: Antagonist activity at H1R in guinea pig ileum assessed as inhibition of histamine-induced muscle contraction after 15 mins; format: functional, tissue-based; conditions: read-out: pA2 (converted)
Chain of Histamine H1 receptor (Cavia porcellus, UniProt P31389) (P31389 whole entry): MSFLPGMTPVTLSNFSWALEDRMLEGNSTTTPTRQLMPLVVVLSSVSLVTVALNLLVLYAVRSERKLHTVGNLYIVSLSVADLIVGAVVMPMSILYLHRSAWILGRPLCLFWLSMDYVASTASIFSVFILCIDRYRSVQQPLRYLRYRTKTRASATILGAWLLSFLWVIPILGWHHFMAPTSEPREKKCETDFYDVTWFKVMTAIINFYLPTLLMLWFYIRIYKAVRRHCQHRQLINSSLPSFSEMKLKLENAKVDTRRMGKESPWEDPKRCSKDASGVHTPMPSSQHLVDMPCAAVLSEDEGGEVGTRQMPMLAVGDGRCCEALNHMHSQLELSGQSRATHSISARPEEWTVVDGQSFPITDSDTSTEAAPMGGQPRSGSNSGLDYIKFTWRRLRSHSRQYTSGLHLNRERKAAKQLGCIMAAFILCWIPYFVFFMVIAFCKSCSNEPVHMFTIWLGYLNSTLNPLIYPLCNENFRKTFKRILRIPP

[3] = molecular target: Histamine H1 receptor (Cavia porcellus) (UniProt P31389); test: Partial agonist activity at H1R in guinea pig ileum assessed as inhibition of histamine-induced muscle contraction after 15 mins; format: functional, tissue-based
Chain of Histamine H1 receptor (Cavia porcellus) (P31389 whole entry): as above
Summary of the method: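 Isolated guinea-pig ileum, contraction induced by histamine; test ligand incubated 15 min before the histamine response.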

[4] = molecular target: Histamine H1 receptor (Homo sapiens, UniProt P35367); test: biochemical; format: cell-based, Sf9
Chain of Histamine H1 receptor (Homo sapiens, UniProt P35367) (P35367 whole entry): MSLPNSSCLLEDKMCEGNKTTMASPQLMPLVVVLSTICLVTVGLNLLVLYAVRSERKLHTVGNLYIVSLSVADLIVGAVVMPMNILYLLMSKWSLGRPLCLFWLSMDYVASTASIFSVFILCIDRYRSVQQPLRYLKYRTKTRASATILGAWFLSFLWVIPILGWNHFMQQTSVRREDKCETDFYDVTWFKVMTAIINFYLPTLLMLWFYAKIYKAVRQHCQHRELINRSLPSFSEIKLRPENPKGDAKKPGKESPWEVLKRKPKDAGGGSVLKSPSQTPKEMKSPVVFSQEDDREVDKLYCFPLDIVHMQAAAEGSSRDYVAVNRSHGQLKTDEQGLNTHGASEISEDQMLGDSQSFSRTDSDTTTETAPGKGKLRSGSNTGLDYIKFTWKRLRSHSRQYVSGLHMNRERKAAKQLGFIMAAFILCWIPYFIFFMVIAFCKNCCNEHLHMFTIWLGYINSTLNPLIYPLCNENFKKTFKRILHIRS

[5] = molecular target: T1, Histamine H4 receptor; test: Partial agonist activity at human H4R expressed in Sf9 cells co-expressing RGS19, Galphai2 and Gbeta1gamma2 assessed as stimulation of [35S]GTPgammaS binding relative to histamine; format: functional
[6] = molecular target: T1, Histamine H4 receptor; test: Partial agonist activity at human H4R expressed in Sf9 cells co-expressing RGS19, Galphai2 and Gbeta1gamma2 assessed as stimulation of [35S]GTPgammaS binding; format: functional
[7] = molecular target: T1, Histamine H4 receptor; test: Inverse agonist activity at human H4R expressed in Sf9 cells co-expressing RGS19, Galphai2 and Gbeta1gamma2 assessed as […] of [35S]GTPgammaS binding relative to histamine; format: functional
[8] = molecular target: T1, Histamine H4 receptor; test: Inverse agonist activity at human H4R expressed in Sf9 cells co-expressing RGS19, Galphai2 and Gbeta1gamma2 assessed as […] of [35S]GTPgammaS binding; format: functional

SMILES: COc1ccc(CN(CCN[C@H]2CCN(C(=O)c3cc4ccccc4[nH]3)C2)c2ccccn2)cc1
- Ki [1]: 27.5 µM
- Kb [2]: 0.00851 µM
- inhibition [3]: inactive
- Ki [4]: 0.457 µM

SMILES: O=C(c1cc2ccccc2[nH]1)N1CCN(CCOC(c2ccccc2)c2ccccc2)CC1
- Ki [1]: 17.8 µM
- inhibition [3]: inactive
- Ki [4]: 0.224 µM

SMILES: COc1ccc(CN(CCN2CCN(C(=O)c3nc4ccccc4[nH]3)CC2)c2ccccn2)cc1
- Ki [1]: 22.4 µM
- Kb [2]: 0.00724 µM
- inhibition [3]: inactive
- Ki [4]: 0.603 µM

SMILES: COc1ccc(CCN2CCC(Nc3nc4ccccc4n3Cc3ccc(F)cc3)CC2)cc1 [ASTEMIZOLE]
- Ki [1]: 7.94 µM

SMILES: COc1ccc(CN(CCN2CCN(C(=O)c3cc4cc(Cl)ccc4[nH]3)CC2)c2ccccn2)cc1
- Ki [1]: 15.8 µM
- Kb [2]: 0.0204 µM
- inhibition [3]: inactive
- Ki [4]: 0.776 µM

More lines, in order of falling Ki [1], values ahead:

- Ki [1]: 14.1 µM
- Kb [2]: 0.0126 µM
- inhibition [3]: inactive
- Ki [4]: 0.214 µM
SMILES: COc1ccc(CN(CCN(C)CC(C)Nc2ccc3[nH]c(C(=O)N4CCN(C)CC4)cc3c2)c2ccccn2)cc1 (racemic)

- Ki [1]: 10.5 µM
- Ki [4]: 0.0055 µM
SMILES: O=C(c1cc2ccccc2[nH]1)N1CCN(CCN2CCC(Nc3nc4ccccc4n3Cc3ccc(F)cc3)CC2)CC1

- Ki [1]: 8.91 µM
- Kb [2]: 0.0049 µM
- inhibition [3]: inactive
- Ki [4]: 0.00708 µM
- Emax [7]: < -1%
- EC50 [8]: > 100 µM
SMILES: COc1ccc(CN(CCN(C)CCN2CCN(C(=O)c3cc4ccccc4[nH]3)CC2)c2ccccn2)cc1

- Ki [1]: 6.76 µM
- Kb [2]: 0.00759 µM
- inhibition [3]: inactive
- Ki [4]: 0.1 µM
SMILES: COc1ccc(CN(CCN(C)CCN2CCN(C(=O)c3cc4cc(Cl)ccc4[nH]3)CC2)c2ccccn2)cc1

- Ki [1]: 5.89 µM
- Kb [2]: 0.0107 µM
- inhibition [3]: inactive
- Emax [5]: 88%
- Ki [4]: 0.17 µM
- EC50 [6]: 105 µM
SMILES: COc1ccc(CN(CCN2CCN(C(=O)c3cc4ccccc4[nH]3)CC2)c2ccccn2)cc1

- Ki [1]: 0.288 µM
SMILES: CN1CCN(C(=O)c2nc3ccccc3[nH]2)CC1

— ChEMBL document CHEMBL1909509, “Mepyramine-JNJ7777120-hybrid compounds show high affinity to hH(1)R, but low affinity to hH(4)R” (Bioorg Med Chem Lett, 2011)
